Rows were chosen to be rich in hits. Some 3.5% of all compounds tested hit in one or more screens of this group.
RGS4 pot: RGS4 potentiation or activation; HEK293 M3R/inducible RGS4, carbachol calcium flux Fluo4; hits give low values; B-score at 10 µM; 310,000 compounds, 0.92% hits; AID 463111;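 active means B-score of the integrated calcium signal more than 4 SD below the library mean, with starting fluorescence not abnormally high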;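 further: negative B-score means reduced calcium response which marks RGS4 activation or potentiation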
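Detection: kinetic calcium fluorescence imaging with Fluo4-AM dye, 2 µM / Material: HEK293 cells with stable M3R and inducible RGS4 / Schedule: recording 10 s baseline at 1 Hz, 100 s post-agonist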
RGS4 inh: inhibitors of human RGS4. P49798. HEK293 M3R/RGS4 inducible, Fluo-4 calcium flux; hits give high values; triggered by carbachol at its EC20. B-score at 10 µM. 310,000 compounds, 0.45% hits;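 active means B-score, a plate-corrected calcium signal, over three deviations above library mean, with baseline fluorescence within five deviations of library mean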;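 further: RGS4 expression induced by doxycycline in cells with stable M3 receptor; B-score is computed from the integrated fluorescence ratio over baseline after carbachol; higher B-score means a larger calcium signal and so more RGS4 inhibition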
MrgX1 allo act: allosterically activates human MrgX1 receptor signaling; MrgX1-HEK293, Fluo-4 calcium flux, FDSS; hits give high values; 310,000 compounds, 0.63% hits; Q96LB2; AID 588675; B-score at 10 µM;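 active means plate-corrected calcium response at least 3 library SD above typical, normal starting fluorescence, not activating the receptor alone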;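 further: compound read alongside a low EC10 to EC30 dose of BAM8-22 agonist; peak minus trough fluorescence over baseline measured at the second addition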
Target sequence (Q96LB2 whole entry, looked up): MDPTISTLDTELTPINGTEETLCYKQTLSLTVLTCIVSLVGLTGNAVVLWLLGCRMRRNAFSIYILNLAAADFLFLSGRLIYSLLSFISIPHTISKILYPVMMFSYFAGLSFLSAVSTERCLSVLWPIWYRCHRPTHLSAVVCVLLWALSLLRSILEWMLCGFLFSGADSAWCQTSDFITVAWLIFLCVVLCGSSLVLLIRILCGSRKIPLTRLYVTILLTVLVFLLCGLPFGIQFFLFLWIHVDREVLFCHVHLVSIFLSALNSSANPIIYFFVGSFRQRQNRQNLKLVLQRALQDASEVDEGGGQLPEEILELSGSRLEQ
MrgX1 antagonist: blocks BAM8-22 activation of human MrgX1 receptor. Q96LB2. MRGX1-HEK293 calcium flux, Fluo-4, BAM8-22 antagonism; hits give low values. B-score at 10 µM. 310,000 compounds, 1.3% hits. AID 588676;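 active means calcium-response B-score plate-corrected more than 3 library SD below zero, starting fluorescence within 5 deviations, no agonist response on first addition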;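 further: peak minus trough fluorescence over baseline after final BAM8-22 challenge near maximal dose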
MrgX1 agonist: agonists of human MrgX1 receptor. B-score at 10 µM. Q96LB2. AID 588627. 310,000 compounds, 0.44% hits. MrgX1-HEK293 cells, Fluo-4 calcium fluorescence, agonist mode; hits give high values;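 active means calcium response B-score plate-corrected fluorescence ratio at least 3 library SD, with starting fluorescence B-score inside 5 SD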
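Assay system: MrgX1-expressing HEK293 cells / Amount: fifteen thousand cells per well / Doses: test compound in the initial addition of three / Timing: cells plated overnight, dye loaded 0.5 h 37 °C, 0.5 h room temperature / Technique: kinetic calcium dye fluorescence, Fluo-4 NW / Control set: positive and negative controls per plate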
RGS4 inh valid: RGS4 inhibitor validation. 1,700 compounds, 65% hits. calcium response, % at 10 µM. HEK293 M3R/RGS4, carbachol calcium Fluo-4 fluorescence; carbachol added at its EC20; 0 = buffer wells, 100 = carbachol control. shares compounds with RGS4 inh;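 active means duplicate-averaged calcium response above the buffer-only control mean plus 5 SD of those controls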;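 further: integrated fluorescence ratio F max minus min over baseline F0; higher response in RGS4-induced cells means RGS4 inhibition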
RGS4 uninduced: non-induced cell nonspecific activity of RGS4 inhibitors; shares compounds with RGS4 inh; HEK293 M3R non-induced, carbachol calcium Fluo-4; submaximal (EC20) carbachol stimulus; buffer wells 0%, carbachol control wells 100%; activity (percent), % at 10 µM; 1,900 compounds, 20% hits; AID 493000; call rule not given here;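 further: RGS4 induction absent so cells express M3R without RGS4; higher means more calcium signal and flags a non-specific hit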
RGS4 inh ctr2: signal in non-induced cells without carbachol, RGS4 inhibitor counter-screen. shares compounds with RGS4 inh. HEK293 M3R/RGS4 non-induced, Fluo-4 calcium, no carbachol; normalised: buffer wells 0%, carbachol wells 100%. calcium response (agonist-mode artifact), % at 10 µM. 1,900 compounds, 22% hits;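 active means duplicate-averaged calcium rise in uninduced cells above buffer wells' mean plus 5 SD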
* marks the source's active call; other numbers are inactive results; i = inactive; nt = no result shown.

SMILES	RGS4 pot	RGS4 inh	MrgX1 allo act	MrgX1 antagonist	MrgX1 agonist	RGS4 inh valid	RGS4 uninduced	RGS4 inh ctr2
CC1=NN(c2cccc(C(=O)O)c2)C(=O)/C1=C\C=C\c1ccco1	i	9.8*	i	i	i	16%*	34%*	i
COc1cc(/C=C/C(=O)c2ccc([N+](=O)[O-])o2)ccc1O	i	8.7*	i	i	i	39%*	i	i
Cc1ccc(C(C[N+](=O)[O-])c2c(C)[nH]n(-c3ccccc3)c2=O)cc1 (stereo not given)	i	6.7*	i	i	36*	7.0%*	32%*	17%*
Cn1ncc(S(=O)(=O)Cc2ccccc2)c(Cl)c1=O	i	26*	i	i	i	42%*	i	i
CC(=O)C1=C(C)OC(N)=C(C#N)C1c1cc2cc(C)c(C)cc2nc1Cl (stereo not given)	i	15*	i	i	i	5.0%*	i	i
O=C(C1CCC(CNS(=O)(=O)c2cccs2)CC1)N1CCN(c2ccc(Cl)cc2)CC1 (stereo not given)	i	i	i	i	i	nt	nt	nt
CCOc1cccc(CNc2ccc(O)cc2)c1OCc1ccc(Cl)cc1Cl	i	i	i	i	i	nt	nt	nt
C#CC[N+]1(CC#Cc2cccc(C)c2)CCCCC1	i	i	i	i	i	nt	nt	nt
Clc1ccc(-c2ccc(C=Nc3ccc(N4CCOCC4)cc3)o2)c(Cl)c1	i	5.4*	i	i	i	i	i	16%*
Cn1c(CCNC(=O)c2ccco2)nc2cc(NC(=O)c3ccco3)ccc21	i	i	i	i	i	i	i	i
Cc1ncc(C[n+]2csc(CCOC(=O)C34CC5CC(CC(C5)C3)C4)c2C)c(N)n1	i	i	i	i	i	nt	nt	nt
Cc1ccc(Cl)cc1NC(=S)N1CCCCCC1	i	i	i	i	i	nt	nt	nt
Cc1cccc(NCC(=O)N/N=C\c2cccc(Oc3ccccc3)c2)c1	i	i	i	i	i	nt	i	i
O=C(COc1ccccc1)N1CCN=C1SCc1cccnc1	i	i	i	i	i	nt	nt	nt
COc1ccccc1CC(NC(C)=O)C(=O)NC1CCN(S(=O)(=O)c2ccccc2)CC1 (stereo not given)	i	5.7*	nt	nt	nt	i	i	i
Cc1ccc(C(C2C(=O)CC(C)(C)CC2=O)C2C(=O)CC(C)(C)CC2=O)s1	i	25*	i	i	i	17%*	i	i
Cc1nnnn1/C(=C\c1ccccc1)C(=O)OCC(=O)NC1CCCCC1	i	6.4*	i	i	i	12%*	i	9.0%*
CCNS(=O)(=O)c1cc(OC)c(Cl)cc1OC	i	i	i	i	i	nt	nt	nt
CC1CC2(NC(=O)NC2=O)C(C)CN1C (stereo not given)	i	i	i	i	i	nt	nt	nt
CN(C)c1oc(-c2ccccc2[N+](=O)[O-])nc1C#N	i	11*	i	i	i	5.0%*	i	i
O=C(CNc1ccc2ccccc2c1)N/N=C/c1cc2ccccc2nc1Cl	i	i	i	i	i	nt	i	i
COc1ccc(Cl)cc1NC(=O)C(C)OC(=O)c1ccc(NS(=O)(=O)c2ccc3[nH]c(=O)[nH]c3c2)cc1 (stereo not given)	i	11*	i	i	i	46%*	i	i
